Molecules are shown by their SMILES.

Our source for the Activity and IC50 values is ChEMBL document CHEMBL4043093, “2-Oxo-3, 4-dihydropyrimido[4, 5-d]pyrimidinyl derivatives as new irreversible pan fibroblast growth factor receptor (FGFR) inhibitors” (Eur J Med Chem, 2017).

Test [1] concerns the target Tyrosine-protein kinase ITK/TSK (Homo sapiens) (UniProt Q08881). Nature of the test: Inhibition of wild-type human partial length ITK (R335 to L620 residues) expressed in Escherichia coli BL21 assessed as residual activity at 1000 nM after 30 mins by Kinomescan method relative to control.
The target in test [2] is Cyclin-dependent kinase 9 (Homo sapiens) (UniProt P50750). Nature of the test: Inhibition of wild-type human full length CDK9 (M1 to F372 residues) expressed in Escherichia coli BL21 assessed as residual activity at 1000 nM after 30 mins by Kinomescan method relative to control. Summed up: (§1)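 Single-point screen at a fixed 1 µM, run within a 456-kinase DiscoveRx KINOMEscan panel. Each kinase's read-out is Percent Control, i.e. signal relative to a control without compound. Hits were scored by a Percent Control < 35 cut-off, and an S(35) selectivity score was calculated across the non-mutant kinases.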

Test [3] has as its target Activin receptor type-2B (Homo sapiens) (UniProt Q13705). Nature of the test: Inhibition of wild-type human ACVR2B (H169 to D504 residues) expressed in Escherichia coli BL21 assessed as residual activity at 1000 nM after 30 mins by Kinomescan method relative to control. Summed up:
as §1

Test [4] deals with Fibroblast growth factor receptor 1 (Homo sapiens, UniProt P11362). The experiment in a line: Inhibition of human recombinant His-tagged FGFR1 cytoplasmic domain (308 to 731 residues) expressed in baculovirus using Tyr-4 peptide after 1 hr by FRET-based Z'-Lyte assay.
Chain of Fibroblast growth factor receptor 1 (P11362 whole entry, the tested form may be a part): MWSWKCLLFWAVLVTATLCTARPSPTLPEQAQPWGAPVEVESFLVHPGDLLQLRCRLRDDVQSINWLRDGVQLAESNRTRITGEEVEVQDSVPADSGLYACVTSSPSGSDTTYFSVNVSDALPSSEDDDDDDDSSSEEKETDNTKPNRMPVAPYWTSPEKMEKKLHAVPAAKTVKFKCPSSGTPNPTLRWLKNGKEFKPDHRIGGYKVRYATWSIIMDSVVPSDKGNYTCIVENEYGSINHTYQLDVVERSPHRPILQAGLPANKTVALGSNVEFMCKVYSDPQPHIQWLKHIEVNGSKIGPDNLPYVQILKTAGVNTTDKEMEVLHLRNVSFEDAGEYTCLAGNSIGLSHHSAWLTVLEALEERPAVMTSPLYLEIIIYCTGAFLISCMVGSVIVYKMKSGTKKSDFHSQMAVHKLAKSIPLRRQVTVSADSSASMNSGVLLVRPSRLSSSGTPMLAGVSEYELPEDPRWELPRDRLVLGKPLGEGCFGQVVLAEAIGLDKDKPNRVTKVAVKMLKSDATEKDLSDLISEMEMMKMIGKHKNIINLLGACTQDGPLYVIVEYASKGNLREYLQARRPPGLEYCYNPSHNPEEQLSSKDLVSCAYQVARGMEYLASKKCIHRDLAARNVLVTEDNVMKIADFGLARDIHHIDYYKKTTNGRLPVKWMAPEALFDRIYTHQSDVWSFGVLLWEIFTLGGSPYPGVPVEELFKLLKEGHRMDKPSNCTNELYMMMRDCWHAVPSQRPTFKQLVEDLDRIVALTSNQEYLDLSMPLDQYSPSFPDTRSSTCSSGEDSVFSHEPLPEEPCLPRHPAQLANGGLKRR
The target of test [5] is Vascular endothelial growth factor receptor 3 (Homo sapiens) (UniProt P35916). Nature of the test: Inhibition of wild-type human partial length FLT4 (E821 to E1196 residues) expressed in Escherichia coli BL21 assessed as residual activity at 1000 nM after 30 mins by Kinomescan method relative to control.
In test [6] the test system is Proto-oncogene tyrosine-protein kinase receptor Ret (Homo sapiens), P07949 [V804L]. The experiment in a line: Inhibition of human partial length RET V804L mutant (E713 to D1014 residues) expressed in Escherichia coli BL21 assessed as residual activity at 1000 nM after 30 mins by Kinomescan method relative to control. Summed up:
as §1

Test [7] has as its target Serine/threonine-protein kinase pim-3 (Homo sapiens) (UniProt Q86V86). Nature of the test: Inhibition of wild-type human partial length PIM3 (G16 to A317 residues) expressed in Escherichia coli BL21 assessed as residual activity at 1000 nM after 30 mins by Kinomescan method relative to control.
The target of test [8] is Cyclin-dependent kinase 2 (Homo sapiens) (UniProt P24941). Nature of the test: Inhibition of wild-type human full length CDK2 (M1 to L298 residues) expressed in Escherichia coli BL21 assessed as residual activity at 1000 nM after 30 mins by Kinomescan method relative to control. A digest of the protocol:
as §1

The target of test [9] is Serine/threonine-protein kinase D1 (Homo sapiens) (UniProt Q15139). Nature of the test: Inhibition of wild-type human partial length PRKD1 (G551 to E870 residues) expressed in Escherichia coli BL21 assessed as residual activity at 1000 nM after 30 mins by Kinomescan method relative to control.
Chain of Serine/threonine-protein kinase D1 (Homo sapiens) (Q15139 whole entry, the tested form may be a part): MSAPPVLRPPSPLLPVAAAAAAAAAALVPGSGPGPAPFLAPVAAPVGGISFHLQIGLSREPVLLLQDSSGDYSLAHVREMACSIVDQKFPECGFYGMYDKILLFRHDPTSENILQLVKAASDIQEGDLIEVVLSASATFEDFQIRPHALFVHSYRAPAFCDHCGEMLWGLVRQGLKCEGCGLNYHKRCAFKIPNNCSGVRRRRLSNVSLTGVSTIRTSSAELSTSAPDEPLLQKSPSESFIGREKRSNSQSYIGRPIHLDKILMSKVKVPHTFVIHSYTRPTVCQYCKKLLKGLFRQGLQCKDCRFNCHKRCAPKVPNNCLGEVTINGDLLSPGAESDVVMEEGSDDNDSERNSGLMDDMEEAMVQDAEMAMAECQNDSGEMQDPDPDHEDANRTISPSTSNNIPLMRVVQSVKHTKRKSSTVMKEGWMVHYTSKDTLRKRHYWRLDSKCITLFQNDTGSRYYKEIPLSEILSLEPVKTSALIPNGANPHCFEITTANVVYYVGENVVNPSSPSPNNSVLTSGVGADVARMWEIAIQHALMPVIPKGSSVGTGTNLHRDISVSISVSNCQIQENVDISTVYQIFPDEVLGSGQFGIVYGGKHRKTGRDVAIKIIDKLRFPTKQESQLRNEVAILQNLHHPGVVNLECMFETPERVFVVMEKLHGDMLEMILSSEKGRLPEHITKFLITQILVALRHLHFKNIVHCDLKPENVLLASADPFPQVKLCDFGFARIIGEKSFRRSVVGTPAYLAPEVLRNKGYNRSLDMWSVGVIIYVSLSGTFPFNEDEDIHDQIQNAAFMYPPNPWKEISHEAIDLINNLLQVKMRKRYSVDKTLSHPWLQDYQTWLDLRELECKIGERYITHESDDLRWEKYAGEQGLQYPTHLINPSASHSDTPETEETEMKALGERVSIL
Test [10] has as its target Dual specificity testis-specific protein kinase 1 (Homo sapiens) (UniProt Q15569). The experiment in a line: Inhibition of wild-type human full length TESK1 (R37 to S626 residues) expressed in Escherichia coli BL21 assessed as residual activity at 1000 nM after 30 mins by Kinomescan method relative to control.
Another test is filed under the species Homo sapiens. Nature of the test: Inhibition of human partial length FLT3 ITD/F691L double mutant expressed in Escherichia coli BL21 assessed as residual activity at 1000 nM after 30 mins by Kinomescan method relative to control. Summed up:
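KINOMEscan binding panel of 456 kinases, with the test compound at a single concentration of 1 µM. Read-out is Percent Control.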

Test [11] addresses Calcium/calmodulin-dependent protein kinase type II subunit alpha (Homo sapiens) (UniProt Q9UQM7). Nature of the test: Inhibition of wild-type human partial length CAMK2A (M1 to K328 residues) expressed in Escherichia coli BL21 assessed as residual activity at 1000 nM after 30 mins by Kinomescan method relative to control.
Test [12] addresses Myosin-IIIb (Homo sapiens) (UniProt Q8WXR4). Nature of the test: Inhibition of wild-type human partial length MYO3B (M1 to D357 residues) expressed in Escherichia coli BL21 assessed as residual activity at 1000 nM after 30 mins by Kinomescan method relative to control.
For test [13], the target named is Serine/threonine-protein kinase tousled-like 1 (Homo sapiens) (UniProt Q9UKI8). The experiment in a line: Inhibition of wild-type human partial length TLK1 (K447 to A754 residues) expressed in Escherichia coli BL21 assessed as residual activity at 1000 nM after 30 mins by Kinomescan method relative to control.
Test [14] addresses Calcium/calmodulin-dependent protein kinase type II subunit beta (Homo sapiens) (UniProt Q13554). The experiment in a line: Inhibition of wild-type human partial length CAMK2B (M1 to Q380 residues) expressed in Escherichia coli BL21 assessed as residual activity at 1000 nM after 30 mins by Kinomescan method relative to control.
Test [15] concerns the target Serine/threonine-protein kinase Nek6 (Homo sapiens) (UniProt Q9HC98). Nature of the test: Inhibition of wild-type human full length NEK6 (M8 to T313 residues) expressed in Escherichia coli BL21 assessed as residual activity at 1000 nM after 30 mins by Kinomescan method relative to control. A digest of the protocol:
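Single-concentration screen at 1 µM across a 456-kinase KINOMEscan panel. The read-out is Percent Control for each kinase.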

In test [16] the target is STE20/SPS1-related proline-alanine-rich protein kinase (Homo sapiens) (UniProt Q9UEW8). The experiment in a line: Inhibition of wild-type human partial length STK39 (P43 to I357 residues) expressed in HEK293 cells assessed as residual activity at 1000 nM after 30 mins by Kinomescan method relative to control. It is filed as cell-based.
Test [17] has as its target Ephrin type-B receptor 2 (Homo sapiens) (UniProt P29323). Nature of the test: Inhibition of wild-type human partial length EPHB2 (I597 to L902 residues) expressed in Escherichia coli BL21 assessed as residual activity at 1000 nM after 30 mins by Kinomescan method relative to control.
In test [18] the target is Cyclin-dependent kinase 11B (Homo sapiens) (UniProt P21127). Nature of the test: Inhibition of wild-type human partial length CDC2L1 (P353 to G692 residues) expressed in Escherichia coli BL21 assessed as residual activity at 1000 nM after 30 mins by Kinomescan method relative to control.
Chain of Cyclin-dependent kinase 11B (Homo sapiens) (P21127 whole entry, the tested form may be a part): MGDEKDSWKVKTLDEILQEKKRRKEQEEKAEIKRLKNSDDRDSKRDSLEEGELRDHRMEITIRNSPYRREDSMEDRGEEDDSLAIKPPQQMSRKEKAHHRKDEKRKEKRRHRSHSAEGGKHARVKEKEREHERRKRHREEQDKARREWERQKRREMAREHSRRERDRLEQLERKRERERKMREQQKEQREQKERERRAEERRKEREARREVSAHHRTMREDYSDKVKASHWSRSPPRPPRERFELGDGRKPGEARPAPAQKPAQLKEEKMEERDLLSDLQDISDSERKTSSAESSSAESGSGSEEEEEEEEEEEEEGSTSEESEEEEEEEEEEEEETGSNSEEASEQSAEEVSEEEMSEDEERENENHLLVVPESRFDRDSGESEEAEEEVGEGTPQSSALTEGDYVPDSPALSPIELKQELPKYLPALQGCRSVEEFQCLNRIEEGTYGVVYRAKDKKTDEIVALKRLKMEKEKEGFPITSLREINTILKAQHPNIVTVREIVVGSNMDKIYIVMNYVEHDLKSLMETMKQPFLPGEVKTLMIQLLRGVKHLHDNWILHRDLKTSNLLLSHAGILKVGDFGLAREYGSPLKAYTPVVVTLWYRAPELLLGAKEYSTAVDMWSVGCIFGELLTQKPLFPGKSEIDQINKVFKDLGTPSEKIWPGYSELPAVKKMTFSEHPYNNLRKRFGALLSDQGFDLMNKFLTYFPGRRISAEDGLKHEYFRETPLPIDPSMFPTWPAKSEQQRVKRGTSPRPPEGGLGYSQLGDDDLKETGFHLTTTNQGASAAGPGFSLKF
For test [19], the target named is Serine/threonine-protein kinase 38-like (Homo sapiens) (UniProt Q9Y2H1). The experiment in a line: Inhibition of wild-type human partial length NDR2 (N34 to E447 residues) expressed in Escherichia coli BL21 assessed as residual activity at 1000 nM after 30 mins by Kinomescan method relative to control.
The target in test [20] is Ribosomal protein S6 kinase alpha-6 (Homo sapiens) (UniProt Q9UK32). The experiment in a line: Inhibition of wild-type human partial length N-terminal RSK4 kinase domain 1 (M1 to E397 residues) expressed in HEK293 cells assessed as residual activity at 1000 nM after 30 mins by Kinomescan method relative to control. In kind it is cell-based.
Test [21] addresses Tyrosine-protein kinase Blk (Homo sapiens) (UniProt P51451). The experiment in a line: Inhibition of wild-type human partial length BLK (G211 to L503 residues) expressed in Escherichia coli BL21 assessed as residual activity at 1000 nM after 30 mins by Kinomescan method relative to control.

Chain of Ephrin type-B receptor 2 (Homo sapiens) (P29323 whole entry, the tested form may be a part): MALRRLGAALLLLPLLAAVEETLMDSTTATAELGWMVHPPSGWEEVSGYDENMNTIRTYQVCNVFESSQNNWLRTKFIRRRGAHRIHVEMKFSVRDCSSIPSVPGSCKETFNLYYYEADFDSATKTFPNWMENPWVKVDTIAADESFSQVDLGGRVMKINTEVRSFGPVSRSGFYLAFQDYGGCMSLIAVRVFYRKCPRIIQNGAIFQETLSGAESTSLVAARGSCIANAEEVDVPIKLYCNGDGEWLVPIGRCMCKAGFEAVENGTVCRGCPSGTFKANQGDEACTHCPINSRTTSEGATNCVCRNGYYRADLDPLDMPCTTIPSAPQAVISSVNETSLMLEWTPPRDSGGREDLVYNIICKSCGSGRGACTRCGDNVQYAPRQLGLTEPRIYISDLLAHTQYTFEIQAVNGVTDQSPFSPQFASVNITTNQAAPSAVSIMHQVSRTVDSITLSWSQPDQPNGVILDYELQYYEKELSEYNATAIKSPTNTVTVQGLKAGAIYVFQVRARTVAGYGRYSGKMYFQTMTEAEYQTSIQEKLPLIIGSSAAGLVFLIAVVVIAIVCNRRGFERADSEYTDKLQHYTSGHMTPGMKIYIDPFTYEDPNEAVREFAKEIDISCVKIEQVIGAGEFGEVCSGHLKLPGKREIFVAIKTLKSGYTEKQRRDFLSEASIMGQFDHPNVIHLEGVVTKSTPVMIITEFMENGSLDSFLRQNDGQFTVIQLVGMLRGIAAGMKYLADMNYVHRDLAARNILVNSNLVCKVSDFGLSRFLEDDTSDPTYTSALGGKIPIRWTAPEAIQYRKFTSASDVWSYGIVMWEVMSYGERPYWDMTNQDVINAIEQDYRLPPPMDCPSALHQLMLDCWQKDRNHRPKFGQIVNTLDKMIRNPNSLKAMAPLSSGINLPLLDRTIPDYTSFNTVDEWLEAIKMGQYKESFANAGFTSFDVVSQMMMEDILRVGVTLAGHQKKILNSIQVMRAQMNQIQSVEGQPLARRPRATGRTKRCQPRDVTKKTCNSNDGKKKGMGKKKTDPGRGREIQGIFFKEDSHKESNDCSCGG
Chain of Activin receptor type-2B (Homo sapiens) (Q13705 whole entry, the tested form may be a part): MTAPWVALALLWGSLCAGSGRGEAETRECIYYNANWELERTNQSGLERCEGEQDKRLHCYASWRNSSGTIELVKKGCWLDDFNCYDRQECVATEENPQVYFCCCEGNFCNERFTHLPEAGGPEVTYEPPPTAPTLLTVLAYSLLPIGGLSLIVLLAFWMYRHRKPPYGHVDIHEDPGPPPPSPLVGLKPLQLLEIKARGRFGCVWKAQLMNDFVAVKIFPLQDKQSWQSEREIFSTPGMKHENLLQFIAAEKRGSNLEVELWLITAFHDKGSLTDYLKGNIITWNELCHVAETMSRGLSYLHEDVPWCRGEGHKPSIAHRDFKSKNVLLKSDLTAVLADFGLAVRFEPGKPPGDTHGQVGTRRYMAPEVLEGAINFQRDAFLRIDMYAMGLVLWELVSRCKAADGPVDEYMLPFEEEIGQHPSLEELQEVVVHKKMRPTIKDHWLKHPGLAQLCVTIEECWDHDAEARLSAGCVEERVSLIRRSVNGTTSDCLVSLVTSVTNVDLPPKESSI
Chain of Dual specificity testis-specific protein kinase 1 (Homo sapiens) (Q15569 whole entry, looked up, the tested form may be a part): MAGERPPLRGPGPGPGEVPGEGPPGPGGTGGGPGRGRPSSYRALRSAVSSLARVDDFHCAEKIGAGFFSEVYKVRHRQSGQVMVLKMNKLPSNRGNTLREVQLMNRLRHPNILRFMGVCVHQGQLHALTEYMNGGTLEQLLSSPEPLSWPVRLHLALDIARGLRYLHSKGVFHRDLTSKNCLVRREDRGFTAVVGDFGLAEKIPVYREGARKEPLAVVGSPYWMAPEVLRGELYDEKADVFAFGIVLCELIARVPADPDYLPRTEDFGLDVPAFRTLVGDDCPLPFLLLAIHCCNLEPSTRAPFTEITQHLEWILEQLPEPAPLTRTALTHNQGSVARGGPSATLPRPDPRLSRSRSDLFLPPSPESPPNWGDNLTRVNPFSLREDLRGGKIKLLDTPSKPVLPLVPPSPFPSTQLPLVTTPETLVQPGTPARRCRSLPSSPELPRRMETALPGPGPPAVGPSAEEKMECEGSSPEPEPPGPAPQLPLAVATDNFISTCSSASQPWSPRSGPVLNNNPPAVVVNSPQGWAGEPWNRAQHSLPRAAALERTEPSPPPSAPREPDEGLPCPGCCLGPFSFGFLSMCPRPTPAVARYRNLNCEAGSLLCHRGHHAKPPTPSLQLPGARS
Chain of Serine/threonine-protein kinase Nek6 (Homo sapiens) (Q9HC98 whole entry, the tested form may be a part): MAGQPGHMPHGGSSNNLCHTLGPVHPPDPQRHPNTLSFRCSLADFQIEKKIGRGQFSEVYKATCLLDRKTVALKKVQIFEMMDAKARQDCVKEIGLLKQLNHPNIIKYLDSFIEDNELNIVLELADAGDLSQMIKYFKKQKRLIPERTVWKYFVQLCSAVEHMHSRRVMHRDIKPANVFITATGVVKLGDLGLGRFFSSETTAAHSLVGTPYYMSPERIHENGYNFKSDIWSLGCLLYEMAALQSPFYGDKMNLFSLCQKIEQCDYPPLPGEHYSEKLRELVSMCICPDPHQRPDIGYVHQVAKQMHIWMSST

With `COc1cc(OC)c(Cl)c(N2Cc3cnc(Nc4ccc(F)cc4)nc3N(C3CCN(C(=O)/C=C/CN(C)C)CC3)C2=O)c1Cl`, the Activity in test [1] is 100%; in test [2], 97%; in [3], 98%; in test [5], 2.7%; in test [6], 94%; in test [7], 100%. The Activity stood at 100% in test [8]; 73% in test [9]; 82% in [10]; 90% in the test filed under Homo sapiens; 100% in test [11]; 100% in [12]. The Activity in test [13] is 100%; in [14], 100%; in test [15] it was 100%; in test [16] it was 100%; in [17] it was 99%; in [18], 100%. Besides, the Activity in test [19] worked out at 100%; in [20] it was 100%; in [21] it was 0.6%. Further, the IC50 in [4] stood at 990 pM.

Usually IC50 stands for the concentration needed to halve the response being measured.
